Source: ChEMBL document CHEMBL1126324, “Cardiotonic agents. 7. Prodrug derivatives of 4-ethyl-1,3-dihydro- 5-[4-(2-methyl-1H-imidazol-1-yl)benzoyl]-2H-imidazol-2-one” (J Med Chem, 1992)
≈ marks a conversion by molar mass, not a printed value.

How the values were obtained:
Canis familiaris = species on record: Canis familiaris; experiment: Half life time was observed by 50% conversion to compound 1 in dog plasma; assay type: ADME, Canis lupus familiaris; settings: in vitro
Procedure, shortened: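 Prodrug with internal standard diluted 1:100 from stock in 0.05 M NaH2PO4/0.1% H3PO4 into fasted canine plasma, held at 37 °C. Conversion to parent followed by HPLC; half-life of drug consumed.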

[1] = Half life time was observed by 50% conversion to compound 1 at pH 1.5; assay type: ADME
Procedure, shortened: (§1)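 Aliquots taken at set intervals; prodrug, parent and internal standard quantified by reversed-phase HPLC with UV detection (alkyl phenyl column, 50 °C, phosphate/CH3CN gradient). t1/2 of drug consumed; mean of at least two determinations.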

[2] = Inhibition of c-AMP phosphodiesterase
[3] = Half life time was observed by 50% conversion to compound 1 at pH 7.4; assay type: ADME; procedure, shortened: as §1
[4] = Solubility was measured in pH 7.4 phosphate buffer; assay type: physicochemical
Procedure, shortened: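 Solubility in pH 7.4 phosphate buffer, quantified by HPLC.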

Mustela putorius furo = species on record: Mustela putorius furo; experiment: Increased contractile force of ferret papillary muscle; assay type: functional, Muscle tissue
Procedure, shortened: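 Isolated ferret papillary muscle, 30-min preincubation with compound; value is the concentration (μM) giving a 20% increase in contractile force. Mean of at least two determinations, with and without 1 μM propranolol co-administration.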

[5] = Partition coefficient was determined in an octanol/ pH 7.4 phosphate buffer system.; assay type: physicochemical; settings: octanol/water

| SMILES | T1/2 (Canis familiaris) [min] | T1/2 [1] [h] | IC50 [2] [µM] | T1/2 [3] [h] | solubility [4] [µM] | Partition coefficient [5] | C20 (Mustela putorius furo) [µM] |
| --- | --- | --- | --- | --- | --- | --- | --- |
| CCc1nc(O)n(C(=O)c2ccccc2)c1C(=O)c1ccc(-n2ccnc2C)cc1 | 38 | 263 | 157 | 25 | 23 (≈ 9.21 µg/mL) | 92 | 0.2 |
| CCc1[nH]c(O)nc1C(=O)c1ccc(-n2ccnc2C)cc1 | – | – | – | – | 44 (≈ 13 µg/mL) | 7 | 0.5 |
| CCc1nc(O)n(Cc2ccccc2)c1C(=O)c1ccc(-n2ccnc2C)cc1 | – | – | – | – | – | – | 13 |
| CCc1nc(O)n(C(=O)Cc2ccccc2)c1C(=O)c1ccc(-n2ccnc2C)cc1 | – | 39 | – | 1.5 | 25 (≈ 10.4 µg/mL) | – | 0.2 |

Further lines, with some results ahead:

| T1/2 (Canis familiaris) [min] | T1/2 [1] [h] | IC50 [2] [µM] | T1/2 [3] [h] | solubility [4] [µM] | Partition coefficient [5] | SMILES | C20 (Mustela putorius furo) [µM] |
| --- | --- | --- | --- | --- | --- | --- | --- |
| 30 | 21 | – | 8 | 40 (≈ 13.5 µg/mL) | 26 | CCc1nc(O)n(C(C)=O)c1C(=O)c1ccc(-n2ccnc2C)cc1 | 0.2 |
| 30 | 17 | – | 6 | 30 (≈ 10.6 µg/mL) | 52 | CCC(=O)n1c(O)nc(CC)c1C(=O)c1ccc(-n2ccnc2C)cc1 | 0.3 |
| 47 | 132 | – | 8 | 10 (≈ 3.66 µg/mL) | > 200 | CCc1nc(O)n(C(=O)C(C)C)c1C(=O)c1ccc(-n2ccnc2C)cc1 | 0.3 |
